Laboratory results published in PMC6172068 (Cancer Science, 2018).

Assays:
[1] = system: leukocyte receptor tyrosine kinase; details: preclinical studies; cited from earlier work
[2] = system: relapsed/refractory (R/R) AML; details: cited from earlier work
[3] = 12-lead electrocardiogram QT interval; type: in vivo, Japanese patients
Urine pharmacokinetics = type: in vivo, Japanese patients
[4] = system: FLT3 receptors expressing FLT3-TKD D835 mutations; details: leukemic cells; cited from earlier work
[5] = system: FLT3 receptors expressing F691 gatekeeper mutations; details: leukemic cells; cited from earlier work
[6] = system: FLT3 receptors expressing FLT3-ITD; details: leukemic cells; cited from earlier work
[7] = system: anaplastic lymphoma kinase; details: preclinical studies; cited from earlier work
FLT3 = details: preclinical studies; cited from earlier work
AXL = details: preclinical studies; cited from earlier work
[8] = system: relapsed/refractory (R/R) acute myeloid leukemia (AML); assay: Antileukemic activity; type: in vivo, Japanese patients
Procedure, shortened: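 Adults (≥18 years) with relapsed/refractory AML took an oral test compound once daily in escalating cohorts (20–300 mg/d). Cycle 0 was a single dose with 2-day observation, followed by 28-day cycles. Marrow aspirates or biopsies were taken at screening, Cycle 1 Day 28, Day 1 of later cycles and end of treatment. CR, CRp and CRi followed International Working Group criteria. The full analysis set was used.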

c-Kit = details: cited from earlier work
[9] = one patient who received 20 mg/d
[10] = FLT3 mutation-negative patients, Total (n = 11)
[11] = FLT3 mutation-positive patients, 20 mg (n = 1)
[12] = FLT3 mutation-positive patients, 40 mg (n = 1)
[13] = FLT3 mutation-positive patients, 80 mg (n = 1)
[14] = FLT3 mutation-positive patients, 200 mg (n = 2)
[15] = patients with mutated FLT3 (n = 5), 1 patient
[16] = patients with wild-type FLT3 (n = 11), 1 patient

Compound: CCc1nc(C(N)=O)c(Nc2ccc(N3CCC(N4CCN(C)CC4)CC3)c(OC)c2)nc1NC1CCOCC1 [gilteritinib]
- inhibition of leukocyte receptor tyrosine kinase [1]: robust inhibitor
- median OS duration ([2]; doses ≥80 mg/d): 31 weeks
- overall response rate (ORR) ([2]; doses ≥80 mg/d): 52%
- maximum tolerated dose (MTD) ([2]; once-daily oral, R/R AML, USA, Germany and Italy): 300 mg/day
- possible treatment-related prolongation of the QTcF interval ([3]; 1 patient, 40 mg/d dose cohort): 4.2%
- prolonged QT interval identified as an AE ([3]; 2 patients (20 mg/d and 40 mg/d)): 8.3%
- patients with maximum QTcF change of >30 ms ([3]; 5 of 22 evaluable patients): 22.7%
- patients with prolonged QT interval of >450 ms (QTcF) ([3]; 9 of 24 patients): 37.5%
- maximum postbaseline QTcF change from baseline [3, 9]: 65 ms
- mean maximum postbaseline QTcF [3, 9]: 486 ms
- mean percentage of unchanged excreted gilteritinib (urine) (Urine pharmacokinetics; after a single dose (data not shown)): ≤ 3.6%
- mean percentage of unchanged excreted gilteritinib (urine) (Urine pharmacokinetics; after multiple doses): ≤ 13.1%
- inhibition of FLT3 receptors expressing FLT3-TKD D835 mutations [4]: strongly inhibited
- inhibition of FLT3 receptors expressing F691 gatekeeper mutations [5]: weak inhibitor
- inhibition of FLT3 receptors expressing FLT3-ITD [6]: strongly inhibited
- inhibition of anaplastic lymphoma kinase [7]: robust inhibitor
- inhibition of FLT3 (FLT3): robust inhibitor
- inhibition of AXL (AXL): robust inhibitor
- CR ([8]; All patients, 20 mg (n = 1)): 0 n (%, [95% CI])
- CRc (CR plus CRp plus CRi) ([8]; All patients, 20 mg (n = 1)): 1 (100 [2.5, 100]) n (%, [95% CI])
- CRi ([8]; All patients, 20 mg (n = 1)): 1 (100 [2.5, 100]) n (%, [95% CI])
- CRp ([8]; All patients, 20 mg (n = 1)): 0 n (%, [95% CI])
- ORR (CRc plus PR) ([8]; All patients, 20 mg (n = 1)): 1 (100 [2.5, 100]) n (%, [95% CI])
- PR ([8]; All patients, 20 mg (n = 1)): 0 n (%, [95% CI])
- CR ([8]; All patients, 40 mg (n = 3)): 0 n (%, [95% CI])
- CRc (CR plus CRp plus CRi) ([8]; All patients, 40 mg (n = 3)): 0 n (%, [95% CI])
- CRi ([8]; All patients, 40 mg (n = 3)): 0 n (%, [95% CI])
- CRp ([8]; All patients, 40 mg (n = 3)): 0 n (%, [95% CI])
- CR ([8]; All patients, 80 mg (n = 4)): 1 (25 [0.6, 80.6]) n (%, [95% CI])
- CRc (CR plus CRp plus CRi) ([8]; All patients, 80 mg (n = 4)): 1 (25 [0.6, 80.6]) n (%, [95% CI])
- CRi ([8]; All patients, 80 mg (n = 4)): 0 n (%, [95% CI])
- CRp ([8]; All patients, 80 mg (n = 4)): 0 n (%, [95% CI])
- ORR (CRc plus PR) ([8]; All patients, 80 mg (n = 4)): 2 (50 [6.8, 93.2]) n (%, [95% CI])
- PR ([8]; All patients, 80 mg (n = 4)): 1 (25 [0.6, 80.6]) n (%, [95% CI])
- CR ([8]; All patients, 120 mg (n = 2)): 0 n (%, [95% CI])
- CRc (CR plus CRp plus CRi) ([8]; All patients, 120 mg (n = 2)): 1 (50 [1.3, 98.7]) n (%, [95% CI])
- CRi ([8]; All patients, 120 mg (n = 2)): 1 (50 [1.3, 98.7]) n (%, [95% CI])
- CRp ([8]; All patients, 120 mg (n = 2)): 0 n (%, [95% CI])
- ORR (CRc plus PR) ([8]; All patients, 120 mg (n = 2)): 1 (50 [1.3, 98.7]) n (%, [95% CI])
- PR ([8]; All patients, 120 mg (n = 2)): 0 n (%, [95% CI])
- CR ([8]; All patients, 200 mg (n = 7)): 0 n (%, [95% CI])
- CRc (CR plus CRp plus CRi) ([8]; All patients, 200 mg (n = 7)): 4 (57.1 [18.4, 90.1]) n (%, [95% CI])
- CRi ([8]; All patients, 200 mg (n = 7)): 1 (14.3 [0.4, 57.9]) n (%, [95% CI])
- CRp ([8]; All patients, 200 mg (n = 7)): 3 (42.9 [9.9, 81.6]) n (%, [95% CI])
- ORR (CRc plus PR) ([8]; All patients, 200 mg (n = 7)): 4 (57.1 [18.4, 90.1]) n (%, [95% CI])
- PR ([8]; All patients, 200 mg (n = 7)): 0 n (%, [95% CI])
- CR ([8]; All patients, 300 mg (n = 2)): 0 n (%, [95% CI])
- CRc (CR plus CRp plus CRi) ([8]; All patients, 300 mg (n = 2)): 0 n (%, [95% CI])
- CRi ([8]; All patients, 300 mg (n = 2)): 0 n (%, [95% CI])
- CRp ([8]; All patients, 300 mg (n = 2)): 0 n (%, [95% CI])
- ORR (CRc plus PR) ([8]; All patients, 300 mg (n = 2)): 0 n (%, [95% CI])
- PR ([8]; All patients, 300 mg (n = 2)): 0 n (%, [95% CI])
- CRc ([8]; FAS, all doses, 7 of 19 patients, 95% CI: 16.3, 61.6): 36.8%
- ORR ([8]; FAS, all doses, n = 9/19, 95% CI: 24.4, 71.1): 47.4%
- Median duration of CRc ([8]; FAS, 95% CI: 28.0, 116.0): 86.5 days
- Median duration of remission ([8]; FAS, 95% CI: 28.0, 139.0): 113.5 days
- CR [8, 10]: 1 (9.1 [0.2, 41.3]) n (%, [95% CI])
- CRc (CR plus CRp plus CRi) [8, 10]: 3 (27.3 [6.0, 61.0]) n (%, [95% CI])
- CRi [8, 10]: 0 n (%, [95% CI])
- CRp [8, 10]: 2 (18.2 [2.3, 51.8]) n (%, [95% CI])
- ORR (CRc plus PR) [8, 10]: 4 (36.4 [10.9, 69.2]) n (%, [95% CI])
- PR [8, 10]: 1 (9.1 [0.2, 41.3]) n (%, [95% CI])
- CRc ([8]; FLT3 mutation-positive patients (n = 5), 95% CI: 14.7, 94.7): 60%
- ORR ([8]; FLT3 mutation-positive patients (n = 5), 95% CI: 28.4, 99.5): 80%
- CR [8, 11]: 0 n (%, [95% CI])
- CRc (CR plus CRp plus CRi) [8, 11]: 1 (100 [2.5, 100]) n (%, [95% CI])
- CRi [8, 11]: 1 (100 [2.5, 100]) n (%, [95% CI])
- CRp [8, 11]: 0 n (%, [95% CI])
- ORR (CRc plus PR) [8, 11]: 1 (100 [2.5, 100]) n (%, [95% CI])
- PR [8, 11]: 0 n (%, [95% CI])
- CR [8, 12]: 0 n (%, [95% CI])
- CRc (CR plus CRp plus CRi) [8, 12]: 0 n (%, [95% CI])
- CRi [8, 12]: 0 n (%, [95% CI])
- CRp [8, 12]: 0 n (%, [95% CI])
- ORR (CRc plus PR) [8, 12]: 0 n (%, [95% CI])
- PR [8, 12]: 0 n (%, [95% CI])
- CR [8, 13]: 0 n (%, [95% CI])
- CRc (CR plus CRp plus CRi) [8, 13]: 0 n (%, [95% CI])
- CRi [8, 13]: 0 n (%, [95% CI])
- CRp [8, 13]: 0 n (%, [95% CI])
- ORR (CRc plus PR) [8, 13]: 1 (100 [2.5, 100]) n (%, [95% CI])
- PR [8, 13]: 1 (100 [2.5, 100]) n (%, [95% CI])
- CR [8, 14]: 0 n (%, [95% CI])
- CRc (CR plus CRp plus CRi) [8, 14]: 2 (100 [15.8, 100]) n (%, [95% CI])
- CRi [8, 14]: 1 (50 [1.3, 98.7]) n (%, [95% CI])
- CRp [8, 14]: 1 (50 [1.3, 98.7]) n (%, [95% CI])
- ORR (CRc plus PR) [8, 14]: 2 (100 [15.8, 100]) n (%, [95% CI])
- PR [8, 14]: 0 n (%, [95% CI])
- Median duration of CRc ([8]; FLT3 mutation-positive patients, 95% CI: 30.0, 116.0): 63.0 days
- Median duration of remission ([8]; FLT3 mutation-positive patients, 95% CI: 30.0, not evaluable): 89.5 days
- CR with incomplete platelet recovery [8, 15]: 20%
- partial remission (PR) [8, 15]: 20%
- CR with incomplete hematologic recovery ([8]; patients with mutated FLT3 (n = 5), 2 patients): 40%
- CR [8, 16]: 9.1%
- PR [8, 16]: 9.1%
- CR with incomplete platelet recovery ([8]; patients with wild-type FLT3 (n = 11), 2 patients): 18.2%
- CRc ([8]; patients without FLT3 mutations (n = 11), 95% CI: 6.0, 61.0): 27.3%
- ORR ([8]; patients without FLT3 mutations (n = 11), 95% CI: 10.9, 69.2): 36.4%
- Median duration of CRc ([8]; patients without FLT3 mutations, 95% CI: 28.0, 111.0): 69.5 days
- Median duration of remission ([8]; patients without FLT3 mutations, 95% CI: 28.0, 127.0): 111.0 days
- inhibitory effect on c-Kit (c-Kit): minimal inhibitory effect
